Experimental data as given in ChEMBL document CHEMBL1143062, “Identification of natural-product-derived inhibitors of 5-lipoxygenase activity by ligand-based virtual screening” (J Med Chem, 2007).

What was measured:
[1] = target: T1, Polyunsaturated fatty acid 5-lipoxygenase (Homo sapiens) (UniProt P09917); assay: Inhibition of partially purified human 5-LO expressed in Escherichia coli assessed as remaining 5-LO activity at 1 uM; values are per cent of control
T1 sequence (whole entry): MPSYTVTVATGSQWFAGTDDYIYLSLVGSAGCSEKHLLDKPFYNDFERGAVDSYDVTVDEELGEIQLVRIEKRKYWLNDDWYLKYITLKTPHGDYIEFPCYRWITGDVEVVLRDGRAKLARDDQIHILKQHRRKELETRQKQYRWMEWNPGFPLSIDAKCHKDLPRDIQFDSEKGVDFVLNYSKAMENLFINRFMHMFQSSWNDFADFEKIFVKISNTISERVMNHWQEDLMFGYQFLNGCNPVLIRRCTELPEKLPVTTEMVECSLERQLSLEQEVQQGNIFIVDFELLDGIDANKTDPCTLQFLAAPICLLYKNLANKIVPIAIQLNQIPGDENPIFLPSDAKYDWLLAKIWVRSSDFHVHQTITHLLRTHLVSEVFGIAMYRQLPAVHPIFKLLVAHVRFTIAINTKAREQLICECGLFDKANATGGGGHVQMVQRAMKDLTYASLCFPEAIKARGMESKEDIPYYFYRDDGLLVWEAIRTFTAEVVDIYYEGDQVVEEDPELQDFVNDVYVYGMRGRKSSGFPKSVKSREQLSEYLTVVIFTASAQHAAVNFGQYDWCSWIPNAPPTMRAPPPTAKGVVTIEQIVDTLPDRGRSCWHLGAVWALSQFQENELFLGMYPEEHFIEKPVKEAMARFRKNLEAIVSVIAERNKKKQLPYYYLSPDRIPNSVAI

[2] = target: T1, Polyunsaturated fatty acid 5-lipoxygenase (Homo sapiens); assay: Inhibition of partially purified human 5-LO expressed in Escherichia coli assessed as remaining 5-LO activity at 10 uM; values are per cent of control
[3] = target: T2, Polyunsaturated fatty acid 5-lipoxygenase (Homo sapiens, UniProt P09917); assay: Inhibition of 5-LO activity in ionophore A23187 and arachidonic-stimulated human intact PMNL; type: functional
T2 sequence (P09917 whole entry): T1 sequence (whole entry)
Outline: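 Freshly isolated human PMNL from healthy-donor leukocyte concentrates (dextran sedimentation, Nycoprep, hypotonic erythrocyte lysis), 5 × 10^6 cells/mL in PBS pH 7.4 with 1 mg/mL glucose and 1 mM CaCl2. 5-LO products analysed by HPLC; n ≥ 3, mean ± SEM.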

[4] = target: T2, Polyunsaturated fatty acid 5-lipoxygenase; assay: Inhibition of partially purified human 5-LO expressed in Escherichia coli
Outline: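 Recombinant 5-LO from E. coli MV1190 (pT3-5LO, expressed at 27 °C), partially purified by ammonium sulfate precipitation and ATP-agarose chromatography of the S100 fraction. 0.5 µg protein in PBS pH 7.4 with 1 mM EDTA and 1 mM ATP, compound 5-10 min at 4 °C. Started with 2 mM CaCl2 and 20 µM arachidonic acid, 10 min at 37 °C, methanol stop. HPLC product analysis as remaining activity; n ≥ 3, mean ± SEM.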

| SMILES | residual activity [1] [%] | residual activity [2] [%] | IC50 [3] [µM] | IC50 [4] [µM] |
| --- | --- | --- | --- | --- |
| CC1C(=O)OC2C1CCC1(C)Cc3sc(NC(=O)C4CCCC4)nc3C(C)C21 (stereo unspecified) | 66 | 52 | 8 | 10 |
| COc1ccccc1CC(=O)Nc1nc2c(s1)CC1(C)CCC3C(C)C(=O)OC3C1C2C (stereo unspecified) | 87 | 86 | 4 | > 10 |
| Cc1nnsc1C(=O)Nc1nc2c(s1)CC1(C)CCC3C(C)C(=O)OC3C1C2C (stereo unspecified) | 87 | 88 | 10 | > 10 |
| CC1C(=O)OC2C1CCC1(C)Cc3sc(NC(=O)NCc4ccccc4)nc3C(C)C21 (stereo unspecified) | 78 | 54 | 3 | > 10 |
| COc1ccc(C(=O)Nc2nc3c(s2)CC2(C)CCC4C(C)C(=O)OC4C2C3C)cc1 (stereo unspecified) | 57 | 78 | 6 | > 10 |
| CC1C(=O)OC2C1CCC1(C)Cc3sc(NC(=O)Nc4ccc(F)cc4F)nc3C(C)C21 (stereo unspecified) | 46 | 52 | 7 | 0.6 |
| CC1C(=O)OC2C1CCC1(C)Cc3sc(NC(=O)c4ccc5c(c4)OCO5)nc3C(C)C21 (stereo unspecified) | 67 | 96 | 2 | > 10 |
| COc1cc(C)c2c(c1C)CC(C(C)C(=O)NC(C)(C)C)CC2 (stereo unspecified) | 55 | 42 | > 10 | 4 |
| COc1cc(C(=O)Nc2nc3c(s2)C[C@]2(C)CC[C@@H]4[C@H](OC(=O)[C@H]4C)[C@H]2[C@@H]3C)cc(OC)c1OC | 65 | 60 | 0.9 | > 10 |
| CSc1cccc(NC(=O)Nc2nc3c(s2)CC2(C)CCC4C(C)C(=O)OC4C2C3C)c1 (stereo unspecified) | 55 | 67 | 4 | 1 |

Results, then the compound that gave them:

| residual activity [1] [%] | residual activity [2] [%] | IC50 [3] [µM] | IC50 [4] [µM] | SMILES |
| --- | --- | --- | --- | --- |
| 55 | 65 | > 10 | 1 | Cc1cc(OCCN(C)C)c(C)c2c1CCC(C(C)C(=O)Nc1nccs1)C2 (stereo unspecified) |
| 50 | 36 | 0.8 | 1 | CCCOc1cc(C)c2c(c1C)CC(C(C)C(=O)Nc1nccs1)CC2 (stereo unspecified) |
| 56 | 73 |  |  | Cc1cc(OCCN(C)C)c(C)c2c1CCC(C(C)C(=O)Nc1ccccn1)C2 (stereo unspecified) |
|  |  | 8 | 3 | CCCOc1cc(C)c2c(c1C)CC(C(C)C(=O)NCc1cccs1)CC2 (stereo unspecified) |
| 64 | 64 | 8 | > 10 | COc1cc(C)c2c(c1C)CC(C(C)C(=O)NCc1cccs1)CC2 (stereo unspecified) |
| 54 | 42 | 5 | 0.8 | COc1cc(C)c2c(c1C)CC(C(C)C(=O)Nc1ccccn1)CC2 (stereo unspecified) |
|  |  | 1 | 0.8 | CCCOc1cc(C)c2c(c1C)CC(C(C)C(=O)Nc1ncc(C)s1)CC2 (stereo unspecified) |
| 73 | 56 |  |  | COc1cc(C)c2c(c1C)CC(C(C)C(=O)Nc1nccs1)CC2 (stereo unspecified) |
| 67 | 56 | > 10 | > 10 | COCCOc1cc(C)c2c(c1C)CC(C(C)C(=O)NC1CCCC1)CC2 (stereo unspecified) |
| 74 | 62 |  |  | Cc1cc(OCCN2CCOCC2)c(C)c2c1CCC(C(C)C(=O)Nc1nccs1)C2 (stereo unspecified) |
| 47 | 41 | > 10 | 0.9 | COc1cc(C)c2c(c1C)CC(C(C)C(=O)NCc1ccco1)CC2 (stereo unspecified) |
|  |  | 0.9 | 6 | CCCOc1cc(C)c2c(c1C)CC(C(C)C(=O)Nc1ccccn1)CC2 (stereo unspecified) |
